PG9 binder: binders of HIV-1 gp120 antibody PG9, primary screen, biochemical, TR-FRET; TR-FRET gp120-PG9 antibody binding; inhibition, % at 6.7 µM; actives 0.43% (n = 360,000); AID 624416, 2012; in the data active means inhibition above about 8.5%
Rev-erbA mod: modulators of Rev-erb alpha DNA binding, primary screen, biochemical, FITC-DNA, fluorescence polarization, uHTS. activity, % at 10 µM. actives 0.79% (n = 370,000). Rev-erbα–FITC-DNA binding, 90 min. Nuclear receptor subfamily 1 group D member 1 (Homo sapiens), P20393;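 active means activity above about 14%, limit read from the data; passing the limit was not always enough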;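 further: 0% = DMSO wells with 35 nM protein and 100% = DMSO wells with 750 nM protein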
Target sequence (P20393 whole entry, looked up): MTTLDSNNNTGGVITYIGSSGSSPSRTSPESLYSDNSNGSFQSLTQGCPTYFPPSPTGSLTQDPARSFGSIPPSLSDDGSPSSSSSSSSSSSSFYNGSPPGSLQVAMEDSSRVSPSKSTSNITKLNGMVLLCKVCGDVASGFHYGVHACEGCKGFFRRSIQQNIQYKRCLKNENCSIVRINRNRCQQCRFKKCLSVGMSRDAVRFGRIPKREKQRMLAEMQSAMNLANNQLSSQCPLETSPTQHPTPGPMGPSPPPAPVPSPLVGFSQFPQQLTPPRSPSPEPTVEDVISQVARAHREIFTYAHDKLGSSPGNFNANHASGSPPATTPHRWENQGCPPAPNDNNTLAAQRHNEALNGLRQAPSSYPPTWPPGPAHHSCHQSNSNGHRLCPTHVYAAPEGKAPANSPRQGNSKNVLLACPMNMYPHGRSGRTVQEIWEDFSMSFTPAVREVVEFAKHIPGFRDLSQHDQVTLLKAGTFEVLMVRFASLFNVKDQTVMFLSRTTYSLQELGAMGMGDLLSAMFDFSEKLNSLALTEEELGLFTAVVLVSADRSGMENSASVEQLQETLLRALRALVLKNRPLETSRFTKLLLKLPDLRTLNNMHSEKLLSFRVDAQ
NR2E3 ag-1: inhibitors of NR2E3-RetCOR corepressor binding, primary screen, NR2E3 agonist project, biochemical, TR-FRET, GST-NR2E3, biotin-RetCOR; Photoreceptor-specific nuclear receptor (Homo sapiens), Q9Y5X4; 1536-well; inhibition of corepressor binding, % at 4.78 µM; actives 0.12% (n = 320,000);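 active means percent inhibition above the cutoff of mean plus 3 SD of all tested compounds, set per screening campaign, cut at about 20% in these data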;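 further: 0% = DMSO wells and 100% = biotin wells as full block of FRET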
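System: GST-tagged NR2E3 plus biotinylated RetCOR corepressor; Buffer or medium: pH 7.5 Tris-based buffer; Probe or stimulus: RetCOR corepressor, biotinylated, 7 nM; Doses: compound at 4.8 µM, single dose; Schedule: 5 h incubation at 4 °C; Technique: time-resolved FRET; Evaluation: percent inhibition of TR-FRET ratio; Replication: one well per compound, singlicate testing.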
NR2E3 ag-2: NR2E3 agonists in two-hybrid cells, primary screen, cell-based, luminescence, CHO-S, Gal4-NCOR/VP16-NR2E3; luciferase; inhibition of corepressor binding, % at 3.98 µM; actives 0.35% (n = 360,000); AID 602229, 2012;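 active means inhibition above the mean of all tested compounds plus 3 SD, cut at about 70% in these data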;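 further: 0% = DMSO with NR2E3 transfected cells and 100% = cells lacking NR2E3 construct; higher means lower luciferase signal from less NR2E3 corepressor binding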
NR2E3 ag confirm: NR2E3 agonist confirmation in cells, cell-based, luminescence, CHO-S two-hybrid | inhibition, % at 3.98 µM | shares compounds with NR2E3 ag-2 | CHO-S mammalian two-hybrid NR2E3-NCOR, luciferase luminescence | AID 624378, 2012 | actives 51% (n = 2,300);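 active means average inhibition above a cutoff equal to the mean inhibition of all tested compounds plus one SD, cut at about 70% in these data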;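 further: 0% = DMSO in NR2E3 cells and 100% = DMSO in cells lacking NR2E3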
GAL4-VP16 luc: GAL4-VP16 reporter modulators, confirmation, counter-screen for NR2E3 agonist project, cell-based, luminescence, CHO-S, high throughput; shares compounds with NR2E3 ag-2; CHO-S GAL4-VP16 luciferase reporter; inhibition, % at 3.98 µM; actives 29% (n = 2,300); AID 624379, 2012;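 active means mean inhibition above a cutoff equal to the average over all tested compounds plus one standard deviation, cut at about 70% in these data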;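 further: luciferase from a UAS reporter driven by GAL4-VP16 transactivation; 0% = DMSO with VP16-transfected cells and 100% = DMSO with cells lacking VP16; higher means less reporter light so more repression of VP16 activity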
The depositor's hits bear a star; nt = no result shown. In the library only some 1.4% were active in any assay of this set; here they are far more common.

SMILES | PG9 binder | Rev-erbA mod | NR2E3 ag-1 | NR2E3 ag-2 | NR2E3 ag confirm | GAL4-VP16 luc
Cc1ccc(C(=O)N2CCN(C/C=C/c3ccccc3)CC2)cc1S(=O)(=O)N1CCOCC1 | -2 | 2 | nt | 3 | nt | nt
O=S(=O)(Nc1ccc(Cl)cc1NS(=O)(=O)c1ccccc1)c1ccccc1 | 0 | -7 | nt | 82* | 95* | 65
CCCC(CC)Sc1nc2c([nH]1)c(=S)n(C)c(=O)n2C (centres undefined) | -1 | -4 | nt | 78* | 22 | -11
Cc1ccc(S(=O)(=O)NCc2ccncc2)c(C)c1C | -2 | 1 | 3 | 80* | 94* | 85*
COc1ccc(S(=O)(=O)N2CCOC2CNC(=O)C(=O)NCc2ccc(F)cc2)cc1OC (centres undefined) | -1 | -1 | 2 | 49 | 10 | 12
COc1ccc(NC(=O)C2Cc3c(-c4ccc(Cl)cc4)ccnc3O2)cc1OC (centres undefined) | 1 | -1 | nt | 78* | 82* | 65
Cc1ccc(-n2nc3c(=O)n(CCCC(=O)NCc4cccc(F)c4)nc(C)c3c2C)cc1 | 0 | -1 | -1 | 52 | 20 | 39
CCOC(=O)c1c(NC(=O)COC(=O)c2nc(Cl)ccc2Cl)sc(C(=O)NC)c1C | 7 | 5 | -3 | -11 | nt | nt
O=c1oc2ccccc2c(Nc2cccc3ccccc23)c1[N+](=O)[O-] | -2 | -1 | -4 | 50 | 66 | 30
COc1ccc(-c2cc3ncc(-c4ccccc4)c(N)n3n2)cc1 | 0 | 2 | nt | -37 | nt | nt
COc1cc2nc(COc3ccccc3[N+](=O)[O-])oc(=O)c2cc1OC | -3 | 0 | 1 | -2 | nt | nt
O=C1c2cccc3cccc(c23)C(=O)N1Cc1cccnc1 | 0 | 5 | 3 | -2 | nt | nt
CCCCNC(=S)NC(C)(C)CO | -2 | -1 | 2 | -12 | nt | nt
CN1C(=O)N(C)c2ccc(C=O)c3cccc1c23 | -3 | 8 | 2 | -26 | nt | nt
CC1CCC2C(=O)N(c3ccc(Cc4ccncc4)cc3)C(=O)C2C1 (centres undefined) | 1 | -5 | -2 | 49 | 77* | 64
COc1ccc(C2CC(O)(c3ccccc3)Oc3cc(OC)c(OC)c(OC)c32)cc1 (centres undefined) | -2 | -2 | 2 | 4 | nt | nt
O=C(NCc1ccco1)c1ccc2c(c1)CCO2 | 2 | 6 | 0 | -2 | nt | nt
O=C(Nc1ccc(OC(F)(F)F)cc1)N1CCc2nc(NCc3cccc(Oc4ccccc4)c3)ncc2C1 | 1 | 3 | nt | 62 | 21 | 46
O=c1cc(-c2ccccc2Cl)oc2c([N+](=O)[O-])c(O)cc(O)c12 | -1 | -1 | 6 | 98* | 99* | 91*
CCOc1ccc(-n2c(SCC(=O)Nc3cc(C)c(NC(=O)c4ccccc4)cc3OC)nnc2-c2ccncc2)cc1 | nt | -3 | nt | nt | nt | nt
COc1cc(C2C=C(C34CC5CC(CC(C5)C3)C4)NC(=S)N2)cc(OC)c1OC (centres undefined) | 1 | -1 | 0 | -3 | nt | nt
COc1cccc(OCc2cc(C(=O)NC3CCOCC3)no2)c1 | -2 | 0 | 1 | -89 | nt | nt
CN1C(=O)c2cc(NC(=O)c3cccc(F)c3)ccc2OC[C@@H]2O[C@H](CC(=O)NCc3ccccc3)CC[C@H]21 | nt | -1 | nt | nt | nt | nt
CSC1SCC2C(=O)N(C)C(C(C)C)C(=O)OCC(NC(=O)c3cnc4ccccc4n3)C(=O)NC(C)C(=O)N(C)C1C(=O)N(C)C(C(C)C)C(=O)OCC(NC(=O)c1cnc3ccccc3n1)C(=O)NC(C)C(=O)N2C (centres undefined) | 0 | 2 | nt | 103* | 98* | 95*
O=C(Nc1cc(-c2ccccc2)nn1-c1c(Cl)cccc1Cl)c1ccc(F)cc1 | -2 | -6 | nt | 16 | nt | nt
CCc1ccc(NCc2ccc(OC)c(Cn3ccnc3)c2)cc1 | 0 | 3 | 1 | 52 | 26 | 25
CC(O)(c1ccc(F)c(F)c1)c1nc(-c2cc3ccccc3o2)cs1 (centres undefined) | -2 | 12 | nt | 58 | 61 | 48
COc1ccccc1CNC(=O)C(=O)NCCC1CCCCN1S(=O)(=O)c1cccs1 (centres undefined) | -1 | -1 | 2 | 1 | nt | nt

Bioassay records deposited in PubChem BioAssay by several laboratories.
